Rce1 inh: yeast Rce1p protease inhibitors, primary screen, biochemical, fluorescence, cell-free homogeneous. yeast membranes, quenched prenylated peptide cleavage fluorescence. calls only. hit rate 0.27% among 290,000. CAAX prenyl protease 2 (Saccharomyces cerevisiae (strain ATCC 204508 / S288c)), Q03530. AID 2563, 2010;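 active = fall in fluorescence gain of 50% or more versus controls, with final raw signal at or below 3038400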;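 note: plate controls were neutral control wells for no effect and wells lacking membranes for full effect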
Target sequence (Q03530 whole entry, looked up): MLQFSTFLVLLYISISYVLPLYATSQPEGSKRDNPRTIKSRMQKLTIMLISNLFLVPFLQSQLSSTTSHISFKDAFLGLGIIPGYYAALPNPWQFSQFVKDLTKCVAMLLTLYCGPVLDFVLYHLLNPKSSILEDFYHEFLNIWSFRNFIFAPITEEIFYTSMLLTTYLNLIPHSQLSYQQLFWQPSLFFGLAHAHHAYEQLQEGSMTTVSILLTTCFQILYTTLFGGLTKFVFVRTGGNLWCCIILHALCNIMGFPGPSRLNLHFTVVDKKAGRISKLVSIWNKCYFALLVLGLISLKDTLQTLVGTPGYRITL
TAAR1 antag: human TAAR1 antagonists, primary screen, Fluo-8 calcium fluorescence, CHO RD-HGA16 cells. antagonist. inhibition, % at 3 µM. hit rate 1.5% among 360,000;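 active = inhibition above a per-plate cutoff, the mean inhibition of test compounds on that plate plus 3 SD, cut at about 49% in these data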;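 note: 0% = DMSO plus EC80 beta-PEA response and 100% = DMSO alone without agonist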
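System: RD-HGA16 CHO cells with stable hTAAR1 and Gα16 | Probe or stimulus: EC80 β-phenethylamine stimulus | Dosing: 3 µM, single point | Times: Dye loading 75 min at 37 °C, then 30 min room temperature | Measured by: Fluo-8 calcium-sensitive fluorescence | Read-out basis: % inhibition of agonist calcium response | Replicates: n of 1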
Platelet DG rel: inhibitors of platelet dense granule secretion, primary screen, cell-based, MLPCN, human platelets; human platelet-rich plasma, SFLLRN dense granule ATP release, luminescence; inhibition, %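 (compounds screened at 7.5 µM in platelet-rich plasma)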; hit rate 0.22% among 300,000; AID 1663, 2009;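 active = mean replicate score, as percent of positive control, at or above 50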
TAAR1 agonist: human TAAR1 agonists, primary screen, Fluo-8 calcium fluorescence, CHO RD-HGA16 cells; activation, % at 3 µM; vehicle wells 0%, saturating PEA agonist 100%; Trace amine-associated receptor 1 (Homo sapiens), Q96RJ0; hit rate 0.99% among 360,000;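 active = activation above the mean activation of all test compounds in the run plus 3 SD, cut at about 38% in these data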
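System: CHO-derived RD-HGA16 cells with stable Gα16 and human TAAR1. Times: 17-24 h plating, Fluo-8 75 min 37 °C, 30 min RT. Measured by: calcium-sensitive Fluo-8 signal, excitation 470-495, emission 515-575 nm. Read-out basis: % activation relative to PEA EC100 response. Control set: DMSO and PEA EC100. Repeats: no replicates (n 1).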
VLA-4 inh: inhibition in human VLA-4 binding assay, primary screen, VLA-4 allosteric modulator project, MLPCN library, flow cytometry, VLA-4 expressing cells; hit rate 0.2% among 330,000; inhibition, % (about 7 µM as worked out from the volumes in the protocol); ligand binding flow cytometry; in the data active = inhibition above about 50%
nonsel antag count: nonselective antagonists in TAAR1 counter-screen cells, counter-screen for hTAAR1 antagonist project, cell-based, fluorescence, calcium; inhibition, % at 3 µM; hit rate 77% among 2,400; shares compounds with TAAR1 antag; AID 651780, 2012; counterscreen cell line, antagonist mode; in the data active = inhibition above about 22%;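 note: CHO-Ga16 host cells stimulated with ATP at an EC80 level; 0% = agonist EC80 plus vehicle and 100% = vehicle without agonist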
TAAR1 antag conf: human TAAR1 antagonists, retest of hits, confirmation, cell-based, fluorescence; shares compounds with TAAR1 antag; TAAR1-expressing cells, fluorescence antagonist read-out; inhibition, % at 3 µM; hit rate 40% among 2,400; in the data active = inhibition above about 49%;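 note: CHO-Ga16 host cells challenged with agonist PEA near its EC80; 0% = agonist at EC80 plus vehicle and 100% = vehicle with no agonist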
Ga16 ag counter: calcium activation in Ga16-expressing cells, counter-screen for TAAR1 antagonist project, cell-based, fluorescence | agonist counterscreen | shares compounds with TAAR1 antag | activation, % at 3 µM | hit rate 18% among 2,400; in the data active = activation above about 12%;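 note: 0% = vehicle wells and 100% = saturating stimulus response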
TAAR1 ag counter: TAAR1 activation by candidate antagonists – cell-based, fluorescence, counter-screen for TAAR1 antagonist project. shares compounds with TAAR1 antag. hTAAR1 cell line, agonist mode. activation, % at 3 µM. hit rate 2% among 2,400. AID 651955, 2012; in the data active = activation above about 37%;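 note: CHO cells stably expressing TAAR1 with calcium dye readout; 0% = DMSO vehicle and 100% = full agonist response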
Starred values were filed as active, the others as inactive. In the library only some 2.6% were active in any assay of this set; here they are far more common.

How did Cn1cc(C(=O)C(=O)NC2CCCCC2)c2ccccc21 do in these assays?
Rce1 inh: inactive; TAAR1 antag: 2; Platelet DG rel: 13; TAAR1 agonist: 3; VLA-4 inh: 8

How did COc1cccc(CN(C)C(=O)c2cc(-c3cccs3)nc3ccccc23)c1 do in these assays?
Rce1 inh: inactive; TAAR1 antag: 76*; Platelet DG rel: -6; TAAR1 agonist: 10; VLA-4 inh: -10; nonsel antag count: 35*; TAAR1 antag conf: 58*; Ga16 ag counter: 10; TAAR1 ag counter: 13

Results for CC[C@@H](C)[C@@H](C(=O)N1CCN(C(=O)OC(C)(C)C)CC1)n1cc(CCCCNC(=O)OC(C)(C)C)nn1 ?
Rce1 inh: inactive; TAAR1 antag: 69*; Platelet DG rel: 3; TAAR1 agonist: 25; VLA-4 inh: 2; nonsel antag count: 42*; TAAR1 antag conf: 61*; Ga16 ag counter: 13*; TAAR1 ag counter: 13

How did Cc1noc(C)c1-c1ccc(C(=O)NCCC(F)(F)F)c2occc12 do in these assays?
TAAR1 antag: -16; TAAR1 agonist: -2

How did CN1CCN(C(=O)c2cccn(Cc3c(Cl)cccc3Cl)c2=O)CC1 do in these assays?
Rce1 inh: inactive; TAAR1 antag: -3; Platelet DG rel: 6; TAAR1 agonist: 3; VLA-4 inh: 9

Results for CCN=C1NC(c2ccc(F)cc2)C(C(=O)OC)=C(C)N1Cc1ccc(C(F)(F)F)cc1 (stereo not drawn) ?
TAAR1 antag: 45; TAAR1 agonist: 28

What do the screens show for `COc1ccc(Cc2c(C(C)(C)C)nc3c(C)cc(Br)cn23)c(C)c1`?
TAAR1 antag: -15; TAAR1 agonist: 2

Results for O=C(NCCCCc1ccccc1)C1CC(c2ccc(C(F)(F)F)cc2)=NO1 (stereo not drawn) ?
Rce1 inh: inactive; TAAR1 antag: 84*; Platelet DG rel: -6; TAAR1 agonist: 28; VLA-4 inh: 33; nonsel antag count: 23*; TAAR1 antag conf: 18; Ga16 ag counter: 3; TAAR1 ag counter: 3

What do the screens show for `COc1cccc(Cn2cnc(-c3ccccc3OC)c2C2CC2)c1`?
TAAR1 antag: -28; TAAR1 agonist: 7

Results for Cc1cc(C)c(C)c(S(=O)(=O)N2CCC(C(=O)N(C)Cc3nc4ccccc4c(=O)[nH]3)CC2)c1C ?
TAAR1 antag: 59*; TAAR1 agonist: 34; nonsel antag count: 28*; TAAR1 antag conf: 43; Ga16 ag counter: 8; TAAR1 ag counter: 12

Results for C[C@@H]1CN([C@H](C)CO)C(=O)CCCn2nncc2CO[C@@H]1CN(C)C(=O)c1ccccc1 ?
TAAR1 antag: -4; TAAR1 agonist: 6

What do the screens show for `Cn1c(N2CCN(C(c3ccccc3)c3ccccc3)CC2)nc2c1c(=O)[nH]c(=O)n2C`?
Rce1 inh: inactive; TAAR1 antag: 67*; Platelet DG rel: -3; TAAR1 agonist: 15; VLA-4 inh: -2; nonsel antag count: 31*; TAAR1 antag conf: 50*; Ga16 ag counter: 13*; TAAR1 ag counter: 33

What do the screens show for `Cc1cc2c(c(=O)n1Cc1ccccn1)C(c1ccc3c(c1)OCO3)C(C#N)=C(N)O2` (stereo not drawn)?
Rce1 inh: inactive; TAAR1 antag: 106*; Platelet DG rel: 0; TAAR1 agonist: 5; VLA-4 inh: 3; nonsel antag count: 10; TAAR1 antag conf: 12; Ga16 ag counter: 4; TAAR1 ag counter: 1

Compound activity as filed in PubChem BioAssay.
